From ChEMBL document CHEMBL2010780, “Pyridine Carboxamides: Potent Palm Site Inhibitors of HCV NS5B Polymerase” (ACS Med Chem Lett, 2010)
pEC50, pIC50: −log10 of the molar value.

Tests used:
Hepatitis C virus = experiment: Antiviral activity against Hepatitis C virus genotype 1b Con1 infected in human HuH7 cells assessed as inhibition of viral RNA replication after 3 by real time PCR analysis; format: functional, organism-based, Hepacivirus hominis, Huh-7; details: for EC50: huh-7; for pEC50: Hepatitis C virus, Con1, Huh-7, read-out: EC50
How it was run: (§1)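 Each value is the mean of duplicate experiments run on two separate weighings of compound.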

[1] = Cytotoxicity against human HuH7 cells after 3 days by MTS assay; format: cell-based, Huh-7; how it was run: as §1
[2] = Inhibition of Hepatitis C virus genotype 1b Con1 NS5B Cdelta21 polymerase assessed as incorporation of [33P]-CTP into heteropolymer RNA template after 2 hrs; set-up: species or system Hepacivirus hominis; details: Con1, 2 h; how it was run: as §1

Compound | EC50 (Hepatitis C virus) | CC50 at 72 h [1] [µM] | pIC50 [2] | pEC50 (Hepatitis C virus)
CC(C)c1ccc(NC(=O)c2cccnc2C2CC2)c(N2CCN(c3cnccn3)CC2)c1 | ND(toxic) | 21 | 5.70 | –
Cc1cnc(N2CCN(c3cc(C(C)C)ccc3NC(=O)c3cccnc3)CC2)s1 | – | – | 4.82 | –
CC(C)c1ccc(NC(=O)c2cccnc2)c(N2CCN(C(=O)Nc3ccccc3)CC2)c1 | – | – | < 4.00 | –
CC(C)c1ccc(NC(=O)c2cccnc2O)c(N2CCN(c3cnccn3)CC2)c1 | – | – | < 3.70 | –
CC(C)c1ccc(NC(=O)c2cccnc2)c(N2CCN(c3nsc(Cl)n3)CC2)c1 | – | > 10 | 5.30 | < 5.00
Cc1cncc(C(=O)Nc2ccc(C(C)C)cc2N2CCN(c3cnccn3)CC2)c1 | ND(toxic) | 13 | 5.64 | –
CC(C)c1ccc(NC(=O)C2CCCNC2)c(N2CCN(c3cnccn3)CC2)c1 (stereo unspecified) | – | – | < 3.70 | –
Cc1ncsc1C(=O)Nc1ccc(C(C)C)cc1N1CCN(c2cnccn2)CC1 | ND(toxic) | 25 | 6.24 | –
CC(C)c1ccc(NC(=O)C2CCOC2)c(N2CCN(c3cnccn3)CC2)c1 (stereo unspecified) | – | – | 4.70 | –
Cc1nc(N(C)C)sc1C(=O)Nc1ccc(C(C)C)cc1N1CCN(c2cnccn2)CC1 | – | > 10 | 5.00 | 5.16
CC(C)c1ccc(NC(=O)c2ccnnc2)c(N2CCN(c3cnccn3)CC2)c1 | – | – | < 4.70 | –
O=C(Nc1ccc(Br)cc1N1CCN(c2cnccn2)CC1)c1cccnc1 | – | – | < 4.70 | –
CC(C)c1ccc(NC(=O)c2ccsc2)c(N2CCN(c3cnccn3)CC2)c1 | – | 28 | 5.15 | 5.19
CNCC(=O)N1CCN(c2cc(C(C)C)ccc2NC(=O)c2cccnc2)CC1 | – | – | < 3.70 | –
Cc1c(F)cc(F)cc1C(=O)Nc1ccc(C(C)C)cc1N1CCN(c2cnccn2)CC1 | ND(toxic) | 20 | 6.27 | –
CC(C)c1ccc(NC(=O)c2cnc3ccccc3c2)c(N2CCN(c3cnccn3)CC2)c1 | – | 6 | 5.17 | 5.74
CC(C)c1ccc(NC(=O)c2cccnc2)c(N2CCN(c3nccs3)CC2)c1 | – | > 50 | 5.60 | < 4.30
CC(C)c1ccc(NC(=O)c2cnc3[nH]ccc3c2)c(N2CCN(c3cnccn3)CC2)c1 | – | – | < 4.70 | –
Cc1csc(N2CCN(c3cc(C(C)C)ccc3NC(=O)c3cccnc3)CC2)n1 | – | 27 | 5.41 | 5.22
Cc1oncc1C(=O)Nc1ccc(C(C)C)cc1N1CCN(c2cnccn2)CC1 | – | – | 4.89 | –

Compound | EC50 (Hepatitis C virus) | CC50 at 72 h [1] [µM] | pIC50 [2] | pEC50 (Hepatitis C virus)
CC(C)c1ccc(NC(=O)c2cccnc2)c(N2CCN(c3ncccn3)CC2)c1 | ND(toxic) | 37 | 5.64 | –
CC(C)c1ccc(NC(=O)c2cccnc2)c(N2CCN(C(=O)CN(C)C)CC2)c1 | – | – | < 3.70 | –
CC(C)c1ccc(NC(=O)c2ccc(C(F)(F)F)nc2)c(N2CCN(c3cnccn3)CC2)c1 | – | – | < 4.70 | –
CC(C)c1ccc(NC(=O)c2cccnc2)c(N2CCN(c3cncc(C4CC4)n3)CC2)c1 | ND(toxic) | 1 | 6.00 | –
CCOC(=O)c1ccc(NC(=O)c2cccnc2)c(N2CCN(c3cnccn3)CC2)c1 | – | – | < 5.30 | –
CC(C)c1ccc(NC(=O)c2cccnc2N)c(N2CCN(c3cnccn3)CC2)c1 | ND(toxic) | 30 | 6.00 | –
Cc1ncccc1C(=O)Nc1ccc(C(C)C)cc1N1CCN(c2ccncn2)CC1 | – | 20 | 7.00 | 5.96
CSCc1nccc(N2CCN(c3cc(C(C)C)ccc3NC(=O)c3cccnc3C)CC2)n1 | – | 19 | 7.57 | 5.66
Cc1ncoc1C(=O)Nc1ccc(C(C)C)cc1N1CCN(c2cnccn2)CC1 | – | – | 4.85 | –
CC(C)c1ccc(NC(=O)c2cccnc2)c(N2CCN(c3cnccn3)CC2)c1 | – | 54 | 5.52 | 4.70
CC(C)c1ccc(NC(=O)c2cccnc2)c(N2CCN(c3ccccn3)CC2)c1 | – | > 50 | 5.14 | < 4.30
Cc1nc(Br)sc1C(=O)Nc1ccc(C(C)C)cc1N1CCN(c2cnccn2)CC1 | – | > 10 | 5.52 | < 5.00
CC(C)c1ccc(NC(=O)c2cccc(O)n2)c(N2CCN(c3cnccn3)CC2)c1 | ND(toxic) | 17 | 4.34 | –
Cc1occc1C(=O)Nc1ccc(C(C)C)cc1N1CCN(c2cnccn2)CC1 | – | – | 4.82 | –
CC(C)c1ccc(NC(=O)C2CCOCC2)c(N2CCN(c3cnccn3)CC2)c1 | – | – | < 4.70 | –
O=C(Nc1ccc(C2CC2)cc1N1CCN(c2cnccn2)CC1)c1cccnc1 | – | – | 4.92 | –
COc1ncccc1C(=O)Nc1ccc(C(C)C)cc1N1CCN(c2cnccn2)CC1 | – | – | < 4.70 | –
CC(C)c1ccc(NC(=O)c2cncnc2)c(N2CCN(c3cnccn3)CC2)c1 | – | – | < 4.70 | –
Cc1cncc(N2CCN(c3cc(C(C)C)ccc3NC(=O)c3cccnc3)CC2)n1 | ND(toxic) | 23 | 6.30 | –
CC(C)c1ccc(NC(=O)c2cccnc2)c(N2CCN(c3ccncn3)CC2)c1 | ND(toxic) | 27 | 6.25 | –

Compound | EC50 (Hepatitis C virus) | CC50 at 72 h [1] [µM] | pIC50 [2] | pEC50 (Hepatitis C virus)
Cc1cnc(C(=O)Nc2ccc(C(C)C)cc2N2CCN(c3cnccn3)CC2)cn1 | – | – | < 4.70 | –
Cc1n[nH]cc1C(=O)Nc1ccc(C(C)C)cc1N1CCN(c2cnccn2)CC1 | – | – | < 3.70 | –
Cc1nocc1C(=O)Nc1ccc(C(C)C)cc1N1CCN(c2cnccn2)CC1 | – | – | < 3.70 | –
CC(C)c1ccc(NC(=O)c2cccnc2-c2ccccc2)c(N2CCN(c3cnccn3)CC2)c1 | ND(toxic) | 15 | < 3.70 | –
Cc1nccc(N2CCN(c3cc(C(C)C)ccc3NC(=O)c3cccnc3)CC2)n1 | ND(toxic) | 25 | 6.80 | –
Cc1ccc(C(=O)Nc2ccc(C(C)C)cc2N2CCN(c3cnccn3)CC2)cn1 | ND(toxic) | 11 | 4.85 | –
CC(C)c1ccc(NC(=O)c2cnccc2C(F)(F)F)c(N2CCN(c3cnccn3)CC2)c1 | – | – | < 4.70 | –
Cc1c(F)ccc(F)c1C(=O)Nc1ccc(C(C)C)cc1N1CCN(c2cnccn2)CC1 | ND(toxic) | 11 | 4.27 | –
CC(C)c1ccc(NC(=O)c2cccnc2)c(N2CCN(S(C)(=O)=O)CC2)c1 | – | – | < 3.70 | –
Cc1ccnc(N2CCN(c3cc(C(C)C)ccc3NC(=O)c3cccnc3)CC2)n1 | ND(toxic) | 14 | 5.82 | –
C=C(C)c1ncccc1C(=O)Nc1ccc(C(C)C)cc1N1CCN(c2cnccn2)CC1 | – | – | < 3.70 | –
CC(C)c1ccc(NC(=O)c2ccccn2)c(N2CCN(c3cnccn3)CC2)c1 | – | – | < 4.70 | –
CC(C)c1ccc(NC(=O)c2cccnc2F)c(N2CCN(c3cnccn3)CC2)c1 | ND(toxic) | 17 | 5.66 | –
CC(C)c1ccc(NC(=O)c2ccnc(NC(=O)C(C)(C)C)c2)c(N2CCN(c3cnccn3)CC2)c1 | – | – | < 4.70 | –
CC(C)c1ccc(NC(=O)c2cccnc2)c(N2CCN(C(=O)OC(C)(C)C)CC2)c1 | – | – | < 3.70 | –
Cc1c(F)cc(C(=O)Nc2ccc(C(C)C)cc2N2CCN(c3cnccn3)CC2)cc1F | – | > 50 | 5.25 | < 4.30
CC(C)c1ccc(NC(=O)c2cccnc2C(F)(F)F)c(N2CCN(c3cnccn3)CC2)c1 | ND(toxic) | 4.5 | 5.64 | –
CC(C)c1ccc(NC(=O)c2cccnc2)c(N2CCN(c3cncc(-c4ccccc4)n3)CC2)c1 | – | – | 4.77 | –
